We go through 2 molecules from ChEMBL document CHEMBL4138168, “Design and synthesis of novel thiobarbituric acid derivatives targeting both wild-type and BRAF-mutated melanoma cells” (Eur J Med Chem, 2018).

The structures appear in SMILES notation. pIC50: −log10 of the molar value. The source made the active and inactive calls. No cut-off for these calls is given here.

For experiment [1], the system named is UACC-903. Put plainly: Induction of apoptosis in human UACC-903 cells harboring BRAF mutant assessed as apoptotic cells level at 5 uM after 24 hrs by AAD dye containing caspase 3/7 activity assay (reference value: 6.88%). The experiment is classed as functional.
Experiment [2] deals with UACC-903. Briefly: Induction of apoptosis in human UACC-903 cells harboring BRAF mutant assessed as […] in cleaved PARP level at 5 to 25 uM after 24 hrs by Western blot analysis. The experiment is classed as functional, cell-based. In short, it runs like this:
(§1)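 2 × 10^6 cells treated with the indicated concentrations for 24 h. Whole-cell lysates run on SDS-PAGE, transferred to PVDF, probed with antibodies against apoptosis/survival proteins, and detected by enhanced chemiluminescence.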

The subject of experiment [3] is UACC-903. Put plainly: Antiproliferative activity against human UACC-903 cells harboring BRAF mutant after 48 hrs by MTT assay. The experiment is classed as functional, cell-based. The settings on record: UACC-903, 48 h. In short, it runs like this: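 3,000 cells per well, grown at 37 °C (DMEM with 10% FBS and penicillin/streptomycin; HCT116 in McCoy's 5A). Cells exposed in triplicate to 0.5–25 μM compound for 48 h. MTT (5 mg/mL PBS stock) added for 3 h, formazan dissolved in DMSO, OD read at 570 nm minus 630 nm background. IC50 from non-linear regression of two independent experiments.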
On the technique in general: Tetrazolium assays rely on reduction of a dye to a coloured formazan, in cell work by metabolically active cells.

The subject of experiment [4] is UACC-903. Put plainly: Induction of apoptosis in human UACC-903 cells harboring BRAF mutant assessed as late apoptotic cells at 25 uM after 24 hrs by Annexin V/7-AAD staining-based assay (reference value: 1.56%). The experiment is classed as functional.
Experiment [5] has as its system UACC-903. Briefly: Induction of apoptosis in human UACC-903 cells harboring BRAF mutant assessed as early apoptotic cells at 5 uM after 24 hrs by Annexin V/7-AAD staining-based assay (reference value: 2.68%). The experiment is classed as functional.
The subject of experiment [6] is UACC-903. Briefly: Cytotoxicity against human UACC-903 cells assessed as cell viability at 25 uM after 48 hrs by MTT assay relative to control. The experiment is classed as functional, cell-based. The settings on record: UACC-903, 48 h. In a few lines:
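MCF10A normal breast epithelial cells were kept in MEGM mammary epithelial medium; the cancer lines were in DMEM with 10% FBS, 37 °C. OD at 570 nm with 630 nm background, expressed relative to control.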

Experiment [7] concerns MDA-MB-231. Put plainly: Cytotoxicity against human MDA-MB-231 cells assessed as cell viability at 25 uM after 48 hrs by MTT assay relative to control. The experiment is classed as functional. The settings on record: MDA-MB-231, 48 h, read-out: Activity. In a few lines:
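MTT viability at a single 25 μM dose, 48 h, 3,000 cells/well. MCF10A normal breast epithelial cells were kept in MEGM mammary epithelial medium; the cancer lines were in DMEM with 10% FBS, 37 °C. OD at 570 nm with 630 nm background, expressed relative to control.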

The test system of experiment [8] is CHL-1. Briefly: Induction of apoptosis in human CHL-1 cells harboring wild type BRAF assessed as […] in cleaved PARP level at 5 to 25 uM after 24 hrs by Western blot analysis. The experiment is classed as functional, cell-based. In short, it runs like this: as §1
(In western blotting, separated proteins are transferred to a membrane and probed.)

In experiment [9] the test system is UACC-903. Briefly: Induction of apoptosis in human UACC-903 cells harboring BRAF mutant assessed as apoptotic dead cells level at 5 uM after 24 hrs by AAD dye containing caspase 3/7 activity assay (reference value: 3%). The experiment is classed as functional.
In experiment [10] the test system is UACC-903. Briefly: Induction of apoptosis in human UACC-903 cells harboring BRAF mutant assessed as apoptotic cells level at 25 uM after 24 hrs by AAD dye containing caspase 3/7 activity assay (reference value: 6.88%). The experiment is classed as functional.
For experiment [11], the system named is UACC-903. Put plainly: Induction of apoptosis in human UACC-903 cells harboring BRAF mutant assessed as necrotic cells at 25 uM after 24 hrs by Annexin V/7-AAD staining-based assay (reference value: 0.12%). The experiment is classed as functional.
The test system of experiment [12] is UACC-903. Briefly: Induction of apoptosis in human UACC-903 cells harboring BRAF mutant assessed as viable cells at 25 uM after 24 hrs by Annexin V/7-AAD staining-based assay (reference value: 95.64%). The settings on record: UACC-903, 24 h, read-out: Activity. The experiment is classed as functional.

Broadly, the pIC50 is the negative decadic logarithm of the IC50, by convention in mol/L. With `O=C1NC(=S)N(c2ccccc2)C(=O)/C1=C/C=C/c1cccs1`, the Activity in experiment [1] is 9.68%; in experiment [4], 44.28%; in [5] it was 3.7%; in [9] it was 2.88%; in experiment [10] it was 50.06%; in experiment [11], 5.31%. Besides, the result in experiment [2] and in [8] was Active. The pIC50 was 5.12 in experiment [3] and 5.42 in [6]. The viability at 25 µM in [7] is 20 to 30%; in experiment [12] it was 29.4%.

As to `O=C1NC(=S)NC(=O)C1=C/C=C/c1cccs1`, the Activity in experiment [1] amounted to 5.46%; in experiment [4], 40.54%; in experiment [5] it was 5.12%; in experiment [9], 3.94%; in [10], 38.14%; in experiment [11] it was 3.42%. The result in [2] and in [8] was Active. For the same molecule, the pIC50 in [3] is 5.09; in [6], 5.40. For the same molecule, the values for the viability at 25 µM in experiment [7] and in [12] were 20 to 30% and 25.8%, respectively.
